Screening results deposited in PubChem by PCMD.
Most compounds without a hit are left out; they make up all but 1% or so of the library.
FXIIa inh 1536 – factor XIIa (human) inhibition; 220,000 compounds, 0.3% hits; inhibition, % at 5 µM; purified FXIIa, Boc-QGR-AMC fluorogenic substrate, 2 h; AID 800; in the data active = inhibition above about 40%;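 note: 0% = enzyme with no compound and 100% = blank without enzyme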
Target sequence (P00748 20-372 limits assumed): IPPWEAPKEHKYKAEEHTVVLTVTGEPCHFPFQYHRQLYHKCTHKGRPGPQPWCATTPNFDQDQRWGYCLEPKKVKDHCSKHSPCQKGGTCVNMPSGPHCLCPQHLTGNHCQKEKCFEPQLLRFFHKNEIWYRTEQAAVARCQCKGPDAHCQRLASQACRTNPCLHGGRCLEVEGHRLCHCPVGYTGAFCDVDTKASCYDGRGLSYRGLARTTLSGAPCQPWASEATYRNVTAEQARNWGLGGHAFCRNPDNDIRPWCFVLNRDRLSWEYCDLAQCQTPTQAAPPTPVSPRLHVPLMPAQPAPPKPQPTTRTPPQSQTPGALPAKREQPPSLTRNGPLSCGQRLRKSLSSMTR
Target sequence (P00748 373-615 limits assumed): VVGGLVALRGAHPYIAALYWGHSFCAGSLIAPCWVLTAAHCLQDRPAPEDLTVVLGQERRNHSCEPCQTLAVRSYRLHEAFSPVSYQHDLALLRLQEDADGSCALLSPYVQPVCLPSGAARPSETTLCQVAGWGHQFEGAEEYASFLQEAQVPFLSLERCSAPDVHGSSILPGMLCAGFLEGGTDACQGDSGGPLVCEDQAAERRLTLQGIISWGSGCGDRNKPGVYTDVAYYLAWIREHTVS
KLK5 inh – inhibitors of human kallikrein 5 | recombinant hK5, fluorogenic AMC substrate cleavage | 210,000 compounds, 0.59% hits | inhibition, % at 5 µM | Q9Y337;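 active = inhibition of 40% or more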;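 note: 0% = enzyme controls without compound and 100% = no-enzyme blanks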
Thrombin inh – inhibitors of human thrombin; P00734; alpha-thrombin, Boc-VPR-AMC fluorogenic substrate cleavage; inhibition, % at 5 µM; 220,000 compounds, 0.26% hits; AID 1046;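 active = inhibition at or above 40%; inactive = inhibition below 40%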;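 note: 0% = enzyme with no compound and 100% = wells without enzyme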
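Material: human alpha-thrombin protein; Also added: Boc-VPR-AMC substrate, 15 µM final; Timing: enzyme reaction carried out at room temperature; Signal: fluorescence, ex 355 nm, em 460 nm; Measure: % inhibition of thrombin; Controls: enzyme without compound as high, wells lacking enzyme as low.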
FXIa inh 1536 – blocks human coagulation factor XIa protease activity; P03951; purified FXIa, Boc-Glu-Ala-Arg-AMC fluorogenic substrate; inhibition, % at 5 µM; 220,000 compounds, 0.14% hits; AID 798;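 active = inhibition of at least 40%; inactive = inhibition below 40%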;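 note: fluorescence of freed AMC excited at 355 nm; 0% = enzyme without compound and 100% = no enzyme blank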
Active calls of the source: *; x = not tested or not shown.

SMILES	FXIIa inh 1536	KLK5 inh	Thrombin inh	FXIa inh 1536
CCOc1ccc(Br)cc1-c1noc(-c2cccs2)n1	11	48*	7	-5
CC(C)Nc1nc(NC(C)C)nc(N(C#N)C(C)C(=O)N(C)C)n1 (stereo not given)	11	-6	1	4
CN(CC(=O)Nc1ccc(Cl)cc1)c1ccc(S(=O)(=O)N2CCCCC2)cc1[N+](=O)[O-]	2	-4	-7	3
CCN1C(=O)C(C(=O)c2ccccc2)SC1=S (stereo not given)	3	0	2	-2
Cc1ccc(NC(=O)CCCc2ccccc2)nc1	5	2	-2	-3
O=C(O)CN1C(=O)c2ccc(Oc3ccc4c(c3)C(=O)N(CC(=O)O)C4=O)cc2C1=O	10	1	-1	0
O=C(O)c1ccc(/C=C2\SC(=S)N(Nc3ccccc3)C2=O)cc1	41*	29	19	49*
Cc1sc2c(c1C)C(=O)NC(c1cccc(O)c1)N2 (stereo not given)	16	-16	2	40*
COc1cc(C)c(S(=O)(=O)NCc2cccs2)cc1C	108*	27	30	8
OC(CNCCC1C=Nc2ccccc21)Cn1c2ccc(Cl)cc2c2cc(Cl)ccc21 (stereo not given)	-6	-22	-10	-6
CCOc1cc(S(=O)(=O)N2CCCCC2)ccc1Cl	18	60*	104*	5
Cc1ccc(C#CC[N+]2(C)CCCCC2)cc1	7	0	1	1
CC(C)Oc1ccc(CNC(=S)N/N=C/c2ccc([N+](=O)[O-])cc2)cc1	53*	-12	-8	-4
CCC(=O)n1nc(-c2ccc(Cl)cc2)nc1SC	34	-7	57*	22
Cc1ccc(-n2c(=O)c3ccccc3n(CC(=O)C(C)(C)C)c2=O)cc1	26	46*	9	28
Cn1c(CC(=O)NCCO)c(Sc2ccccc2)c2ccccc21	4	-23	-9	4
CCOC(=O)N1CCN(Cc2c(NC(=O)c3ccco3)sc(C)c2C)CC1	2	-15	2	-28
CCOC(=O)N1CCN(S(=O)(=O)c2ccc(Br)s2)CC1	16	7	3	6
O=C1CC(N2CCN(Cc3ccc(Cl)cc3)CC2)C(=O)N1CCc1ccccc1 (stereo not given)	41*	18	9	21
CC(C)Nc1nc(C#N)nc(NC(C)C)n1	6	97*	102*	2
Cc1cc(C)n(S(=O)(=O)c2cc(C)c(C)cc2C)n1	7	-2	0	-10
O=C1CC(N2CCN(Cc3ccccc3)CC2)C(=O)N1CCc1ccccc1 (stereo not given)	15	-5	4	-6
CCC(C)NC(=O)C1=C(C)C(=O)OC12CCC(C)CC2 (stereo not given)	7	-10	-10	-5
O=C(c1ccc(-c2ccc([N+](=O)[O-])cc2)o1)N1CCCCC1	25	19	61*	22
CCOc1ccccc1-n1nnnc1SCC(=O)OC	11	1	-12	-5
SMILES	FXIIa inh 1536	KLK5 inh	Thrombin inh	FXIa inh 1536
O=S(=O)(c1ccccc1)N1CCN(c2nnnn2-c2ccccc2)CC1	31	63*	16	4
CSc1nc2c(cc1C#N)CCC2	9	0	0	0
COC(=O)c1ccc(C2NC(=O)c3c(sc(C)c3C)N2)cc1 (stereo not given)	3	-10	-8	1
CNC(=O)COC(=O)c1cc(-c2ccco2)nc2ccccc12	51*	28	16	32
O=C(CSc1nc2ccccc2n1Cc1ccccc1Cl)N/N=C/c1ccccc1C(=O)O	30	47*	23	28
CC(C)N(C(=S)NC1CCCCC1)c1ccccc1	9	4	-3	-1
O=C(OCC(=O)N1CCCc2ccccc21)c1ccc(Cl)nc1	47*	29	28	14
C(=N\Nc1ccccn1)/c1ccc2c(c1)OCCO2	2	-3	-7	-3
CCN(CC)S(=O)(=O)c1ccc(Cl)c(C(=O)Oc2cccc(-c3cnc4ccccc4n3)c2)c1	13	56*	8	3
Brc1ccccc1/C=N/Nc1ccc2ccccc2n1	9	-2	-12	1
CCCc1nc2c(=O)[nH]c3ccccc3c2o1	16	44*	18	5
CCOC(=O)Cc1c(C)nc(SC)[nH]c1=O	8	x	-2	1
CN1C(=O)/C(=N/OC(=O)c2ccccc2)c2ccccc21	53*	-8	46*	47*
Cc1cc(C(=O)Nc2nc(C)c(C(=O)N(C)C)s2)ccc1[N+](=O)[O-]	53*	24	43*	15
CNS(=O)(=O)c1cc(C(=O)O)ccc1OC	41*	18	18	9
O=C(Nc1ccc(S(=O)(=O)NCc2cccnc2)cc1)c1ccco1	1	-5	-2	-8
COc1cc(C2NC(=S)NC(C)=C2C(=O)Nc2cc(C)cc(C)c2)ccc1O (stereo not given)	4	-1	2	1
O=C(Nc1ccccc1)c1cccc(N2C(=O)CCC2=O)c1	17	63*	19	11
COc1nnc(-c2ccc(N3CCCCC3)c(NC(C)=O)c2)c2ccccc12	15	17	-1	3
COc1ccccc1NC(=O)c1sc2ncn(Cc3cccc4ccccc34)c(=O)c2c1C	11	-16	-7	3
CC(NC(=O)C1CCN(S(=O)(=O)c2cnc[nH]2)CC1)c1ccccc1 (stereo not given)	29	-5	8	24
COc1ccccc1CC(=O)N1CCN(c2cccc(C(F)(F)F)c2)CC1	4	1	-1	-4
CC(C)c1csc(CN2CCCC(CCC(=O)NCc3ccccc3F)C2)n1 (stereo not given)	28	27	5	50*
Cc1cc(-c2ccco2)n(CC(=O)O)n1	-3	115*	-1	-4
Cc1cc(C)c(C#N)c(SCC(=O)NC(C)(C)C)n1	11	-29	-5	2
SMILES	FXIIa inh 1536	KLK5 inh	Thrombin inh	FXIa inh 1536
O=C1C=C(O)c2c(O)cccc2C1=O	18	11	55*	11
CCn1cc(C(=O)O)c(=O)c2cnc(N3CCN(C(=S)Nc4ccccc4C(F)(F)F)CC3)nc21	9	-6	-11	-4
Cc1cc(C)c2[nH]c(=O)c(CN(Cc3nnnn3C3CCCC3)C3CCCCC3)cc2c1	-5	42*	3	-2
Cc1[nH]c(=O)[nH]c(=O)c1/C=N/NC(=O)[C@H](C)N	40	52*	25	18
CCCCCc1nnc(NC(=O)OCCC)s1	0	-6	-6	-12
O=C(NCCCn1ccnc1)C(Cc1ccccc1)N1C(=O)c2ccccc2C1=O (stereo not given)	-4	0	-3	-2
COc1cccc(N2C(=O)CC(NNc3nc4ccccc4s3)C2=O)c1 (stereo not given)	14	40*	19	18
CCC(=O)Nc1cccc(-c2nc3ccccc3c(=O)o2)c1	18	47*	6	13
c1ccc2oc(-c3ccc(Nc4nc(N5CCCC5)nc(N5CCOCC5)n4)cc3)nc2c1	0	x	-8	-4
